Results taken from ChEMBL document CHEMBL3632582, “Aspertetranones A-D, Putative Meroterpenoids from the Marine Algal-Associated Fungus Aspergillus sp. ZL0-1b14” (J Nat Prod, 2015).
Active and inactive are the calls of the source. The rule behind the calls is not given here.

Legend:
RAW264.7 [1] = assay: Antiinflammatory activity in mouse RAW264.7 cells assessed as inhibition of LPS-induced TNFalpha production at 33.3 uM preincubated 2 hrs before LPS stimulation measured after 22 hrs by ELISA; assay type: functional
RAW264.7 [2] = assay: Antiinflammatory activity in mouse RAW264.7 cells assessed as inhibition of LPS-induced IL-6 production preincubated 2 hrs before LPS stimulation measured after 22 hrs by ELISA; assay type: functional, cell-based
How it was run: (§1)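 RAW 264.7 macrophages were pretreated for 2 h with compound across 0–80 μM, with hydrocortisone (20 μM) as control. LPS was then added for a further 22 h. IL-6 or IL-1β in the culture medium was quantified by ELISA.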

RAW264.7 [3] = assay: Antiinflammatory activity in mouse RAW264.7 cells assessed as inhibition of LPS-induced IL-1beta production preincubated 2 hrs before LPS stimulation measured after 22 hrs by ELISA; assay type: functional, cell-based; how it was run: as §1
RAW264.7 [4] = assay: Antiinflammatory activity in mouse RAW264.7 cells assessed as inhibition of LPS-induced nitric oxide production at 33.3 uM preincubated 2 hrs before LPS stimulation measured after 22 hrs; assay type: functional
RAW264.7 [5] = assay: Cytotoxicity against mouse RAW264.7 cells assessed as cell viability at 10 to 100 uM after 24 hrs by MTS assay; assay type: cell-based; details: raw264.7, 24 h
How it was run: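 RAW264.7 cells were seeded at 2 × 10^6 cells per well and grown to 80% confluency. They were then exposed to compound over a 10–100 μM gradient for 24 h, and viability was read colorimetrically by MTS.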

RAW264.7 [6] = assay: Antiinflammatory activity in mouse RAW264.7 cells assessed as inhibition of LPS-induced IL-6 production at 40 uM preincubated 2 hrs before LPS stimulation measured after 22 hrs by ELISA; assay type: functional; how it was run: as §1
RAW264.7 [7] = assay: Antiinflammatory activity in mouse RAW264.7 cells assessed as inhibition of LPS-induced IL-1beta production at 40 uM preincubated 2 hrs before LPS stimulation measured after 22 hrs by ELISA; assay type: functional; how it was run: as §1

Compound | inhibition at 33.3 µM (RAW264.7 [1]) [%] | inhibition (RAW264.7 [2]) | inhibition (RAW264.7 [3]) | inhibition at 33.3 µM (RAW264.7 [4]) [%] | Activity (RAW264.7 [5]) | inhibition at 40 µM (RAW264.7 [6]) [%] | inhibition at 40 µM (RAW264.7 [7]) [%]
Cc1cc2c(c(=O)o1)C(=O)[C@@H]1[C@@H](C)[C@]3(O)CC(=O)C(C)(C)C(=O)[C@@]3(O)[C@@H](O)[C@@]1(C)O2 | < 35 | inactive | inactive | < 35 | Non-toxic |  | 
Cc1oc(=O)c2c(c1C)O[C@@]1(C)[C@@H]([C@@H](C)[C@]3(O)CC(=O)C(C)(C)C(=O)[C@@]3(O)[C@H]1O)[C@H]2O | < 35 | Dose-dependent effect | Dose-dependent effect | < 35 | Non-toxic | 69 | 47
Cc1oc(=O)c2c(c1C)O[C@@]1(C)[C@H](C2)[C@@H](C)[C@]2(O)CC(=O)C(C)(C)C(=O)[C@@]2(O)[C@H]1O | < 35 | inactive | inactive | < 35 | Non-toxic |  | 
Cc1oc(=O)c2c(c1C)O[C@@]1(C)[C@H](C2=O)[C@@H](C)[C@]2(O)CC(=O)C(C)(C)C(=O)[C@@]2(O)[C@H]1O | < 35 | Dose-dependent effect | Dose-dependent effect | < 35 | Non-toxic | 43 | 42
